# Assay results published in ChEMBL document CHEMBL2157904, “Identification of a novel Smoothened antagonist that potently suppresses Hedgehog signaling” (Bioorg Med Chem, 2012).
# Active and inactive are the calls of the source. The calls are words filed in the database; no cut-off is given here.
# Experiments:
# [1] = Antiproliferative activity against Shh-stimulated C57BL/6 mouse granule cell precursor after 48 hrs by [3H]thymidine incorporation assay; assay type: functional
# Procedure, shortened: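 Primary cerebellar granule cell precursors taken from 7-day postnatal C57BL/6 mice. Treated 48 h with Shh plus compound at increasing concentrations, then [3H]-thymidine added for 16 h and incorporation measured. Curve-fit IC50, mean ± SEM, n = 3.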
# U2OS = experiment: Antagonist activity at chimeric Smo 633 mutant expressed in U2OS cells coexpressing beta arrestin2-GFP assessed as inhibition of intracellular beta arrestin2-GFP aggregate formation at 5 uM after 6 hrs by confocal microscopy; assay type: functional, cell-based; details: Homo sapiens
# Procedure, shortened: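 Cells exposed to compound at 5 µM for 6 hours. Confocal imaging scored loss of intracellular βarr2-GFP vesicular aggregates.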
# [2] = molecular target: Vasopressin V2 receptor (Homo sapiens) (UniProt P30518); experiment: Antagonist activity at V2R expressed in U2OS cells coexpressing beta arrestin2-GFP assessed as inhibition of D-arginine vasopressin-induced intracellular beta arrestin2-GFP aggregate formation at 5 uM preincubated for 1 hr before agonist treatment measured after 6 hrs of agonist treatment by confocal microscopy; assay type: functional, cell-based
# Protein smoothened = Protein smoothened (Mus musculus, UniProt P56726); experiment: Antagonist activity at Smo in mouse Shh-Light 2 cells assessed as inhibition of Shh-induced Gli1-reporter activity after 2 days by dual-luciferase reporter gene method; assay type: functional, cell-based, Shh Light II
# Procedure, shortened: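 Shh-LIGHT2 cells (clonal NIH3T3 line with stably integrated Gli-dependent firefly luciferase and constitutive Renilla luciferase) stimulated with purified Sonic Hedgehog at 50 ng/mL, with compound at increasing concentrations. Dual-luciferase read-out. Mean ± SEM.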
# Mus musculus = experiment: Inhibition of hair regrowth in eight week old C57BL/6 mouse at 0.5 mM topically administered daily on shaved and Nair depilated surface for 2 weeks; assay type: functional, organism-based
# Procedure, shortened: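 Female C57BL/6 mice aged eight weeks, in telogen, with dorsal skin shaved and then depilated with Nair for 2 min and rinsed. Compound at 0.5 mM in 95% acetone/5% DMSO, 30 µl applied topically to the depilated area daily for two weeks. Vehicle-treated controls. Brief 3% isoflurane anaesthesia during procedures.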
# Sequence of Vasopressin V2 receptor (Homo sapiens) (P30518 whole entry): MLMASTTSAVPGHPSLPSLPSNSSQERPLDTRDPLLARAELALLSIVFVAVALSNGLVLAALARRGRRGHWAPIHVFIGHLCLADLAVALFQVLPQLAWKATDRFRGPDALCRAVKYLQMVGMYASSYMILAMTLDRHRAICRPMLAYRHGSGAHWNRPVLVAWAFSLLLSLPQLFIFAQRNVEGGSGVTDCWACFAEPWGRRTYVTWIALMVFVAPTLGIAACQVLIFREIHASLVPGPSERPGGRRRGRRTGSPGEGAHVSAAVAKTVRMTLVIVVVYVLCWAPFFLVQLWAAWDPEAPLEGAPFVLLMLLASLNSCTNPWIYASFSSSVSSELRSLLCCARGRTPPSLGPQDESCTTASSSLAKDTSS
# Sequence of Protein smoothened (P56726 whole entry): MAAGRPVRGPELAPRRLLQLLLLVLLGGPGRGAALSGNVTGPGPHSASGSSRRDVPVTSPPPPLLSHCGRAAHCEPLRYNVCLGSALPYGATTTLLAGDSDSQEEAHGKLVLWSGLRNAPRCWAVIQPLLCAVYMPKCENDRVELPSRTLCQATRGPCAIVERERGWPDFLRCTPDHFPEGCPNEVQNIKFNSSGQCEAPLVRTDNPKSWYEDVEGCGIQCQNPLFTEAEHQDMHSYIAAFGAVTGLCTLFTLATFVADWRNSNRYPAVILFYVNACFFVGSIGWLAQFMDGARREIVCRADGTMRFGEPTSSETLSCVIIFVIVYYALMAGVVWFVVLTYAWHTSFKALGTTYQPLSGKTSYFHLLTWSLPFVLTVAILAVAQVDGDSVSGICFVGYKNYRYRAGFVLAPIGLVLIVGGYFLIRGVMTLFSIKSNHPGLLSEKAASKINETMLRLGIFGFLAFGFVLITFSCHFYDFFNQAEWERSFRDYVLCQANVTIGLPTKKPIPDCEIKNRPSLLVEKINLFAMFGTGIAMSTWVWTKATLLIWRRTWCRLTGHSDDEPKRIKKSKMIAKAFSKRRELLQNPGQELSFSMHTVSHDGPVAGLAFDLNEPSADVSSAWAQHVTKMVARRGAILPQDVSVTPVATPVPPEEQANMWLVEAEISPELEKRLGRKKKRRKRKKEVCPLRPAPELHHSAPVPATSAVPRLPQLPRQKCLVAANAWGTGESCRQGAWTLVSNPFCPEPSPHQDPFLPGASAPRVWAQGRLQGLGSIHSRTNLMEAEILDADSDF
SMILES,IC50 [1],inhibition (U2OS),inhibition [2],IC50 (Protein smoothened),inhibition (Mus musculus)
CS(=O)(=O)c1ccc(C(=O)Nc2ccc(Cl)c(-c3ccccn3)c2)c(Cl)c1 [VISMODEGIB],16.4 nM,–,–,–,–
CCN(C)Cc1ccc(N2CCC(NC(=O)c3cccc(-c4cccnc4)c3)CC2)nc1,–,Active,–,–,–
CC1=C2C[C@H]3[C@@H](CC=C4C[C@@H](O)CC[C@@]43C)[C@@H]2CC[C@]12O[C@@H]1C[C@H](C)CN[C@H]1[C@H]2C [CYCLOPAMINE],414 nM,Active,inactive,–,–
O=C(NC1CCN(Cc2ccc(N3CCC(NC(=O)c4cccc(-c5cccnc5)c4)CC3)nc2)CC1)c1cccc(-c2cccnc2)c1,16.6 nM,–,inactive,2.6 nM,Active
